# ChEMBL document CHEMBL3797089, “Morusin Induces TRAIL Sensitization by Regulating EGFR and DR5 in Human Glioblastoma Cells” (J Nat Prod, 2016)
# Activity calls are given as the source filed them. No cut-off for these calls is given here.
# How the values were obtained:
# [1] = test system: LN-18; experiment: Effect on DcR2 expression in human LN18 cells upto 25 uM after 24 hrs by Western blot analysis; assay type: functional, cell-based
# How it was run: (§1)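 Cells exposed to a range of morusin concentrations for 24 h. Cell extracts immunoblotted for DR4, DR5, DcR1 and DcR2, with β-actin as internal control and HRP-conjugated secondary antibodies (1:5000).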
# [2] = Reduction of PDGFR expression in human U373MG cells at 25 uM after 24 hrs by Western blot analysis; assay type: functional, cell-based; settings: U-373MG ATCC
# How it was run: (§2)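 LN18, U87MG, T98G, U251MG and U373MG glioblastoma cells were exposed to morusin for 24 h. Cells were maintained in DMEM, MEM or RPMI with 10% FBS at 37 °C and 5% CO2. Whole-cell lysates were Western blotted for receptor proteins, with β-actin as internal control.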
# [3] = Reduction of PDGFR expression in human U251MG cells at 25 uM after 24 hrs by Western blot analysis; assay type: functional, cell-based; settings: U-251; how it was run: as §2
# [4] = Reduction of XIAP expression in human U373MG cells at 25 uM by Western blot analysis; assay type: functional, cell-based; settings: U-373MG ATCC, TDE = time-dependent effect
# How it was run: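 Time course: U87MG and U373MG cells were exposed to 25 μM morusin for the indicated times. Whole-cell extracts were Western blotted, with β-actin as internal control.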
# [5] = test system: U373 MG; experiment: Effect on DR4 expression in human U373MG cells upto 25 uM after 24 hrs by Western blot analysis; assay type: functional, cell-based; settings: U-373MG ATCC; how it was run: as §1
# [6] = test system: U-87 MG; experiment: Induction of apoptosis in human U87MG cells assessed as increase in cleaved caspase 3 levels at 2.5 uM after 24 hrs by Western blot analysis in presence of TRAIL; assay type: functional, cell-based; settings: U-87MG ATCC
# How it was run: (§3)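 U87MG and T98G given TRAIL 25 ng/mL plus morusin 2.5 μM together for 24 h; single-agent arms used TRAIL 50 ng/mL or morusin 5 μM. Lysates immunoblotted for cleaved caspase 3, 8, 9 and cleaved PARP, with β-actin as internal control.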
# [7] = test system: U-87 MG; experiment: Induction of DR5 mRNA expression in human U87MG cells at 25 uM after 24 hrs by RT-qPCR analysis; assay type: functional, cell-based; settings: U-87MG ATCC
# How it was run: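 U87MG held at 25 μM morusin for the times indicated. Total RNA extracted; 1 μg reverse transcribed; DR5 mRNA measured by RT-qPCR against GAPDH. Mean ± SD.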
# [8] = Reduction of EGFR expression in human U373MG cells at 25 uM after 24 hrs by Western blot analysis; assay type: functional, cell-based; settings: U-373MG ATCC; how it was run: as §2
# [9] = test system: U-87 MG; experiment: Induction of apoptosis in human U87MG cells assessed as apoptic cells at 20 uM after 24 hrs by V-FITC/propidium iodide staining based flow cytometric analysis in presence of TRAIL; assay type: functional, cell-based; settings: U-87MG ATCC
# How it was run: (§4)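 (2–3) × 10^5 cells/well given TRAIL 50 ng/mL with morusin 20 μM for 24 h. Annexin V-FITC/PI double staining, flow cytometry; annexin V-positive cells counted as apoptotic. Mean ± SD, t-test against mock.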
# [10] = test system: T98G; experiment: Induction of apoptosis in human T98G cells assessed as apoptic cells at 20 uM after 24 hrs by V-FITC/propidium iodide staining based flow cytometric analysis in presence of TRAIL; assay type: functional, cell-based; how it was run: as §4
# [11] = Cytotoxicity against human U138MG cells assessed as reduction in cell viability after 24 hrs by MTT assay; assay type: functional, cell-based; settings: U138-MG
# How it was run: (§5)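 Seeded 3–5 × 10^3 cells/well, treated the next day with a range of morusin (DMSO stock) for 24 h, 37 °C, 5% CO2. Then fresh medium with 1 mg/mL MTT for 2 h at 37 °C, lysis buffer overnight at 37 °C, OD 570 nm. Mean ± SD from at least three independent experiments in triplicate.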
# [12] = biological target: Epidermal growth factor receptor (Homo sapiens) (UniProt P00533); experiment: Inhibition of EGFR phosphorylation in human U87MG cells measured up to 25 uM after 24 hrs by Western blot analysis; assay type: cell-based; settings: U-87MG ATCC
# Chain of Epidermal growth factor receptor (Homo sapiens) (P00533 whole entry): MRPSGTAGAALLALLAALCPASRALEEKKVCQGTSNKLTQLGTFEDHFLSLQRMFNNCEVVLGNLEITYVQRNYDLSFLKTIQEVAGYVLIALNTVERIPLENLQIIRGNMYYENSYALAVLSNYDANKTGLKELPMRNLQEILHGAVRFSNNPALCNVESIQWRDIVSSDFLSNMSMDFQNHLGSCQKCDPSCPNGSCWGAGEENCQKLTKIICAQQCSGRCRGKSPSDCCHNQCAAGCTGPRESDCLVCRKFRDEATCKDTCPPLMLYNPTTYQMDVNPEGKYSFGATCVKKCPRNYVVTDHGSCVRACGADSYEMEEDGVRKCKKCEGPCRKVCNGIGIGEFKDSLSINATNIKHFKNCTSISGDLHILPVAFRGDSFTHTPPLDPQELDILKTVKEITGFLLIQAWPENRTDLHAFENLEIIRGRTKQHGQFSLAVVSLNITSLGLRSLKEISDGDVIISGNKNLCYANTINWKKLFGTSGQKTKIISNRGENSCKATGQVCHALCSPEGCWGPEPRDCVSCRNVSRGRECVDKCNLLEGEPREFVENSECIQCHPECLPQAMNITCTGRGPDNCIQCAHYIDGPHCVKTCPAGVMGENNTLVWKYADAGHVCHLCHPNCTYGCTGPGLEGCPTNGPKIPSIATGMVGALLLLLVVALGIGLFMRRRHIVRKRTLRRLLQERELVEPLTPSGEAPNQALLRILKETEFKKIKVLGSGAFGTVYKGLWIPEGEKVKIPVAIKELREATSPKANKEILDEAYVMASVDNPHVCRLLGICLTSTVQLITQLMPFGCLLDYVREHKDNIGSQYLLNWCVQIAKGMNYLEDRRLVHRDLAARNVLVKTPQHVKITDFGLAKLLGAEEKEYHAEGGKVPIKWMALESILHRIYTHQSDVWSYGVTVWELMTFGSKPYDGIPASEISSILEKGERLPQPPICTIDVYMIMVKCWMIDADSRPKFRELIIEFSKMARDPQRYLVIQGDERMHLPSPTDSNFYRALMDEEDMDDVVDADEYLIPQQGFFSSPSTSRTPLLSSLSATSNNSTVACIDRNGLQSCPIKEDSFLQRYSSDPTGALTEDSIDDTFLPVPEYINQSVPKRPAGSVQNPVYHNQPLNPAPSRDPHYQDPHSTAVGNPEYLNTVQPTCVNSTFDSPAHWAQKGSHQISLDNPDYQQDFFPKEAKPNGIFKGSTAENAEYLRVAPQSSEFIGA
# How it was run: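 Cells grown in MEM (U87MG) or RPMI (U373MG) with 10% FBS, 5% CO2, 37 °C. Treated for 24 h with the indicated concentrations of morusin (DMSO stock). Whole-cell lysates immunoblotted for phosphorylated and total proteins, with β-actin as internal control.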
# [13] = test system: U-87 MG; experiment: Effect on DcR2 expression in human U87MG cells upto 25 uM after 24 hrs by Western blot analysis; assay type: functional, cell-based; settings: U-87MG ATCC; how it was run: as §1
# [14] = test system: U373 MG; experiment: Induction of DR4 expression in human U373MG cells at 25 uM after 24 hrs by FITC-conjugated flow cytometric analysis; assay type: functional, cell-based; settings: U-373MG ATCC
# How it was run: (§6)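 Cells given 25 μM morusin for 24 h, then stained on ice for 30 min with 0.5 μg/mL FITC-conjugated anti-DR4, anti-DR5 or isotype IgG in FACS buffer. Surface expression read by flow cytometry.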
# [15] = Reduction of PDGFR expression in human LN18 cells at 25 uM after 24 hrs by Western blot analysis; assay type: functional, cell-based; settings: LN-18; how it was run: as §2
# [16] = Reduction of XIAP mRNA expression in human U87MG cells at 25 uM by RT-qPCR analysis; assay type: functional, cell-based; settings: U-87MG ATCC, TDE = time-dependent effect
# How it was run: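 U87MG cells were exposed to 25 μM morusin over a time course. Total RNA (1 μg) was reverse transcribed, and XIAP and survivin transcripts were measured by RT-qPCR against GAPDH. Results are mean ± SD from at least three independent experiments.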
# [17] = Cytotoxicity against human U87MG cells assessed as reduction in cell viability after 24 hrs by MTT assay; assay type: functional, cell-based, U-87MG ATCC; settings: U-87 MG; how it was run: as §5
# [18] = Cytotoxicity against human U87MG cells transfected DR5 siRNA assessed as cell death after 24 hrs by MTT assay in presence of TRAIL; assay type: functional, U-87MG ATCC
# How it was run: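 U87MG cells were transiently transfected with scrambled control or DR5 siRNA by lipofection. At 48 h after transfection they were cotreated with TRAIL at 50 ng/mL and test compound at 20 μM for 24 h. Viability was read by MTT: 1 mg/mL for 2 h at 37 °C, lysis overnight, OD at 570 nm. Data are mean ± SD from ≥3 independent experiments.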
# [19] = test system: U-251; experiment: Induction of DR4 expression in human U251MG cells at 25 uM after 24 hrs by FITC-conjugated flow cytometric analysis; assay type: functional, cell-based; how it was run: as §6
# [20] = test system: T98G; experiment: Induction of apoptosis in human T98G cells assessed as increase in cleaved caspase 9 levels at 2.5 uM after 24 hrs by Western blot analysis in presence of TRAIL; assay type: functional, cell-based; how it was run: as §3
# [21] = test system: U-87 MG; experiment: Effect on DcR1 expression in human U87MG cells upto 25 uM after 24 hrs by Western blot analysis; assay type: functional, cell-based; settings: U-87MG ATCC; how it was run: as §1
# [22] = test system: U-87 MG; experiment: Induction of DR5 expression in human U87MG cells at 25 uM by Western blot analysis; assay type: functional, cell-based; settings: U-87MG ATCC, TDE = time-dependent effect
# How it was run: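 Time course: U87MG and U373MG cells held at 25 μM morusin for the times indicated. Extracts immunoblotted (cIAP1 or DR5), with β-actin as loading control.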
structure (smiles),measurement,setting,value
CC(C)=CCc1c(-c2ccc(O)cc2O)oc2c3c(cc(O)c2c1=O)OC(C)(C)C=C3 [MORUSIN],Activity,[1],inactive
same,Activity,[2],Active
same,Activity,[3],Active
same,inhibition,[4],tde
same,Activity,[5],inactive
same,Activity,[6],Active
same,Activity,[7],Active
same,Activity,[8],Active
same,Activity,[9],Active
same,Activity,[10],Active
same,IC50,[11],24 µM
same,inhibition,[12],Active
same,Activity,[13],inactive
same,Activity,[14],inactive
same,Activity,[15],Active
same,Activity,[16],tde
same,IC50,[17],24 µM
same,Activity,[18],10%
same,Activity,[19],inactive
same,Activity,[20],Active
same,Activity,[21],inactive
same,Activity,[22],tde
